# Laboratory results published in ChEMBL document CHEMBL4270517, “New 6- and 7-heterocyclyl-1H-indole derivatives as potent tubulin assembly and cancer cell growth inhibitors” (Eur J Med Chem, 2018).
# Calls of active or inactive are those of the source. No cut-off for these calls is given here.
# What was measured:
# Tubulin (Homo sapiens) [1] = target: T1, Tubulin (Homo sapiens) (UniProt P68371+Q9H4B7+P0DPH7+P68366+Q13509+Q71U36+P04350+Q3ZCM7+P07437+P68363+Q9BQE3+Q6PEY2+Q13885+Q9BVA1+Q9BUF5); test: Inhibition of [3H]colchicine binding to tubulin (unknown origin) at 5 uM after 10 mins relative to control; assay type: protein-complex assay
# Tubulin = test: Inhibition of tubulin polymerization (unknown origin) preincubated for 15 mins followed by GTP addition measured for 20 mins by spectrophotometric method; assay type: protein-complex assay, Homo sapiens
# Procedure, shortened: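 Purified tubulin at 10 µM in 0.8 M monosodium glutamate pH 6.6 with 4% DMSO and varying compound; preincubated 15 min at 30 °C, chilled on ice, GTP to 0.4 mM added, turbidity at 350 nm followed 20 min at 30 °C. Extent of assembly measured; IC50 derived.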
# Tubulin (Homo sapiens) [2] = target: T1, Tubulin (Homo sapiens); test: Inhibition of tubulin polymerization in human HeLa cells assessed as fragmented or multipolar spindles formation at 20 to 50 nM by DAPI staining based immunofluorescence analysis; assay type: cell-based
# Procedure, shortened: (§1)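 HeLa cells on poly-L-lysine coverslips treated 24 h with 20–100 nM compound, fixed in methanol 6 min, immunostained for α-tubulin (FITC secondary), DNA counterstained with DAPI; spindle and microtubule morphology of mitotic cells examined by epifluorescence microscopy with 100× oil objective.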
# Tubulin (Homo sapiens) [3] = target: T1, Tubulin (Homo sapiens); test: Inhibition of tubulin polymerization in human HeLa cells assessed as microtubule asters formation at 100 nM by DAPI staining based immunofluorescence analysis; assay type: cell-based; procedure, shortened: as §1
# Tubulin (Homo sapiens) [4] = target: T1, Tubulin (Homo sapiens); test: Inhibition of tubulin polymerization in human HeLa cells assessed as formation of sparse tubulin foci at >= 50 nM by DAPI staining based immunofluorescence analysis; assay type: cell-based; procedure, shortened: as §1
# Tubulin (Homo sapiens) [5] = target: T1, Tubulin (Homo sapiens); test: Inhibition of tubulin polymerization in human HeLa cells assessed as fragmented or multipolar spindles formation at 20 nM by DAPI staining based immunofluorescence analysis; assay type: cell-based; procedure, shortened: as §1
# OVCAR-8 = test: Growth inhibition of human OVCAR8 cells after 96 hrs by trypan blue exclusion assay; assay type: functional, cell-based; conditions: OVCAR-8, 96 h
# MCF7 = test: Growth inhibition of human MCF7 cells after 96 hrs by trypan blue exclusion assay; assay type: functional, cell-based; conditions: MCF7, 96 h
# NCI/ADR-RES = test: Growth inhibition of human NCI/ADR-RES cells after 96 hrs by trypan blue exclusion assay; assay type: functional, cell-based
# HeLa = test: Induction of cell death in human HeLa cells at 20 nM after 24 hrs by annexin V-FITC staining based flow cytometry
# HepG2 = test: Growth inhibition of human HepG2 cells after 48 hrs by MTT assay; assay type: functional, cell-based; conditions: HepG2, 48 h
Structure (SMILES),inhibition (Tubulin (Homo sapiens) [1]) [%],IC50 (Tubulin) [nM],further results
COc1cc(Sc2c[nH]c3c(-c4cccs4)cccc23)cc(OC)c1OC,89,570,inhibition (Tubulin (Homo sapiens) [2]): Active; inhibition (Tubulin (Homo sapiens) [3]): Active
COc1cc(Sc2c[nH]c3cc(-c4ccco4)ccc23)cc(OC)c1OC,97,590,
COc1cc(C(=O)c2c[nH]c3c(-c4ccco4)cccc23)cc(OC)c1OC,70,,
COc1cc(C(=O)c2c[nH]c3cc(-c4ccco4)ccc23)cc(OC)c1OC,96,760,
COc1cc(C(=O)c2c[nH]c3cc(-c4cccs4)ccc23)cc(OC)c1OC,96,380,
COc1cc(C(=O)c2c[nH]c3c(-c4ccoc4)cccc23)cc(OC)c1OC,29,3000,
COc1cc(Sc2c[nH]c3c(-c4ccsc4)cccc23)cc(OC)c1OC,77,1300,
COc1cc(C(=O)c2c[nH]c3cc(-c4ccoc4)ccc23)cc(OC)c1OC,96,610,
COc1ccc(/C=C\c2cc(OC)c(OC)c(OC)c2)cc1O [COMBRETASTATIN A4],,,IC50 (OVCAR-8): 4 nM; IC50 (MCF7): 5 to 13 nM; IC50 (NCI/ADR-RES): 3.5 nM
COc1cc(Sc2c(-c3cccs3)[nH]c3ccccc23)cc(OC)c1OC,88,740,
CC[C@]1(O)C[C@@H]2CN(CCc3c([nH]c4ccccc34)[C@@](C(=O)OC)(c3cc4c(cc3OC)N(C)[C@H]3[C@@](O)(C(=O)OC)[C@H](OC(C)=O)[C@]5(CC)C=CCN6CC[C@]43[C@@H]65)C2)C1,,,Activity (HeLa): Active
COc1cc(Sc2c[nH]c3cc(-c4cccs4)ccc23)cc(OC)c1OC,95,470,
COc1cc(Sc2c[nH]c3c(-c4ccco4)cccc23)cc(OC)c1OC,95,640,
COc1cc(C(=O)c2c[nH]c3cc(-c4ccsc4)ccc23)cc(OC)c1OC,94,600,
COc1cc(C(=O)c2c[nH]c3c(-c4cccs4)cccc23)cc(OC)c1OC,48,2600,
CC(=O)O[C@H]1C(=O)[C@@]2(C)[C@H]([C@H](OC(=O)c3ccccc3)[C@]3(O)C[C@H](OC(=O)[C@H](O)[C@@H](NC(=O)c4ccccc4)c4ccccc4)C(C)=C1C3(C)C)[C@]1(OC(C)=O)CO[C@@H]1C[C@@H]2O [PACLITAXEL],,,IC50 (OVCAR-8): 4 nM; IC50 (MCF7): 5.5 nM; IC50 (NCI/ADR-RES): 3100 nM; IC50 (HepG2): 2660 nM
COc1cc(C(=O)c2c[nH]c3c(-c4ccsc4)cccc23)cc(OC)c1OC,,6200,

# Now from value to molecule, other results behind:
inhibition (Tubulin (Homo sapiens) [1]) [%],IC50 (Tubulin) [nM],Structure (SMILES),further results
90,2300,COc1cc(Sc2c[nH]c3cc(-c4ccoc4)ccc23)cc(OC)c1OC,
97,580,COc1cc(Sc2c[nH]c3cc(-c4ccsc4)ccc23)cc(OC)c1OC,inhibition (Tubulin (Homo sapiens) [4]): Active; inhibition (Tubulin (Homo sapiens) [5]): Active
72,1700,COc1cc(Sc2c[nH]c3ccc(-c4ccsc4)cc23)cc(OC)c1OC,
63,1800,COc1cc(Sc2c[nH]c3ccc(-c4ccoc4)cc23)cc(OC)c1OC,
81,870,COc1cc(Sc2c[nH]c3ccc(-c4ccco4)cc23)cc(OC)c1OC,
86,1300,COc1cc(Sc2c[nH]c3c(-c4ccoc4)cccc23)cc(OC)c1OC,
76,1300,COc1cc(Sc2c[nH]c3ccc(-c4cccs4)cc23)cc(OC)c1OC,
